Numbering of substitutions follows the chain as printed. Names may count otherwise.
Assays:
[1] = tested on: RNF146 WWE domain; settings: cited from earlier work
[2] = target: T1, RNF146(RING-WWE) (residues 30–183) (Mus musculus, UniProt Q9CZW6); experiment: ITC, iso-ADPr binding to WT RNF146
T1 sequence (Q9CZW6 32-185): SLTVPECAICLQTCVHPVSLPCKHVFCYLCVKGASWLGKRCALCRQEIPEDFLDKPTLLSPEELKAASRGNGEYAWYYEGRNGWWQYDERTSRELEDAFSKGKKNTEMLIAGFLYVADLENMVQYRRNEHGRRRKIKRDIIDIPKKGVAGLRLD

[3] = target: T2, K61A RNF146(RING-WWE) (Mus musculus, UniProt Q9CZW6, K63A); experiment: ITC, iso-ADPr binding to K61A RNF146; settings: 25 °C, K61A mutant
T2 sequence (Q9CZW6 32-185 K63A): T1 sequence (Q9CZW6 32-185) with K32A
How it was run: (§1)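 Calorimetry at 25 °C on untagged mouse RNF146(RING-WWE), wild type or site-directed mutants. Protein and iso-ADPr were exchanged by Superdex 75 SEC into 20 mM HEPES pH 7.5, 150 mM NaCl, 1 mM DTT. Cell held ~15–20 μM protein. Ligand ~500 μM in the same buffer. Both were degassed. Injections of 5 μL every 5 min, 25–40 total. Kd came from a one-site model fit.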

[4] = target: T3, K61D RNF146(RING-WWE) (Mus musculus, UniProt Q9CZW6, K63D); experiment: ITC, iso-ADPr binding to K61D RNF146; settings: 25 °C, K61D mutant
T3 sequence (Q9CZW6 32-185 K63D): T1 sequence (Q9CZW6 32-185) with K32D
How it was run: as §1

[5] = tested on: full-length RNF146 or RNF146(RING-WWE); experiment: E2~Ub/lysine reactivity assay with UbcH5; assay type: biochemical, human; settings: for activation of Ub transfer from UbcH5~Ub to lysine: ligand added to full-length RNF146 or RING-WWE fragment, not RING-only construct
How it was run: (§2)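 Mouse RNF146(RING-WWE) (residues 30–183), made from a GST-tagged construct with TEV cleavage, or His6-T7-tagged full-length RNF146. UbcH5~Ub was charged by wheat E1 (1.5 μM) with 100 μM E2, 200 μM K0 Ub, 2.5 mM MgCl2 and 2 mM ATP in PBS at 37 °C for 30 min, then SEC-purified. Final: 25 μM E2, 4 or 8 μM E3, ± iso-ADPr. Started with 40 mM L-lysine at 35 °C; sampled 1–15 min; non-reducing SDS-PAGE, Coomassie/Oriole stain.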

[6] = tested on: RNF146(RING-WWE) K61D; experiment: E2~Ub/lysine reactivity assay, K61D mutant; assay type: biochemical, mouse; settings: 8 μM E3, 25 μM iso-ADPr
How it was run: as §2

[7] = target: RNF146 WWE domain alone; settings: previously published; cited from earlier work
[8] = target: T4, TNKS(5ARC) (human, UniProt O95271 173-961); experiment: pull-down
T4 sequence (looked up): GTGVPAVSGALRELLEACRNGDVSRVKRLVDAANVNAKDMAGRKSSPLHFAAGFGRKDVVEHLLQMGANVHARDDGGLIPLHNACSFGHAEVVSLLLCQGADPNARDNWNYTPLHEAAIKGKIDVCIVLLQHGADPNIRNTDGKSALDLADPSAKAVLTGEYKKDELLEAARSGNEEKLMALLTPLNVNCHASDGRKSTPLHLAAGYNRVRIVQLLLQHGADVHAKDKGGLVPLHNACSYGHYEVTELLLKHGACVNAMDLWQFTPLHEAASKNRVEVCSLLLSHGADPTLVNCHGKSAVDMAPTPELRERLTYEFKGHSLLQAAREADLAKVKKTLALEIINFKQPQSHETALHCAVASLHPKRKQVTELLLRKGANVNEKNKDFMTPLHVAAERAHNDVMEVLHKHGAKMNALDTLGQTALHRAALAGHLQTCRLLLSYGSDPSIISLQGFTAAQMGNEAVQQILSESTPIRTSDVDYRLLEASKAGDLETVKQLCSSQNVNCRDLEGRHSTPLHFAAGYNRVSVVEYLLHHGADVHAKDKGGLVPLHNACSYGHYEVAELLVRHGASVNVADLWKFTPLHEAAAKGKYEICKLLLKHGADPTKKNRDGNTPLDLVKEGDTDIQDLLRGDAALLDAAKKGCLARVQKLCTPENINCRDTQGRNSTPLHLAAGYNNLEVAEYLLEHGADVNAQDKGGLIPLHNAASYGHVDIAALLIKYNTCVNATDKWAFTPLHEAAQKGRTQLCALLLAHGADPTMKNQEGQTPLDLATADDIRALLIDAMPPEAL

[9] = target: T5, Full-length mouse tankyrase-1 (mouse, UniProt Q6PFX9 1-1320); experiment: pull-down
T5 sequence (looked up): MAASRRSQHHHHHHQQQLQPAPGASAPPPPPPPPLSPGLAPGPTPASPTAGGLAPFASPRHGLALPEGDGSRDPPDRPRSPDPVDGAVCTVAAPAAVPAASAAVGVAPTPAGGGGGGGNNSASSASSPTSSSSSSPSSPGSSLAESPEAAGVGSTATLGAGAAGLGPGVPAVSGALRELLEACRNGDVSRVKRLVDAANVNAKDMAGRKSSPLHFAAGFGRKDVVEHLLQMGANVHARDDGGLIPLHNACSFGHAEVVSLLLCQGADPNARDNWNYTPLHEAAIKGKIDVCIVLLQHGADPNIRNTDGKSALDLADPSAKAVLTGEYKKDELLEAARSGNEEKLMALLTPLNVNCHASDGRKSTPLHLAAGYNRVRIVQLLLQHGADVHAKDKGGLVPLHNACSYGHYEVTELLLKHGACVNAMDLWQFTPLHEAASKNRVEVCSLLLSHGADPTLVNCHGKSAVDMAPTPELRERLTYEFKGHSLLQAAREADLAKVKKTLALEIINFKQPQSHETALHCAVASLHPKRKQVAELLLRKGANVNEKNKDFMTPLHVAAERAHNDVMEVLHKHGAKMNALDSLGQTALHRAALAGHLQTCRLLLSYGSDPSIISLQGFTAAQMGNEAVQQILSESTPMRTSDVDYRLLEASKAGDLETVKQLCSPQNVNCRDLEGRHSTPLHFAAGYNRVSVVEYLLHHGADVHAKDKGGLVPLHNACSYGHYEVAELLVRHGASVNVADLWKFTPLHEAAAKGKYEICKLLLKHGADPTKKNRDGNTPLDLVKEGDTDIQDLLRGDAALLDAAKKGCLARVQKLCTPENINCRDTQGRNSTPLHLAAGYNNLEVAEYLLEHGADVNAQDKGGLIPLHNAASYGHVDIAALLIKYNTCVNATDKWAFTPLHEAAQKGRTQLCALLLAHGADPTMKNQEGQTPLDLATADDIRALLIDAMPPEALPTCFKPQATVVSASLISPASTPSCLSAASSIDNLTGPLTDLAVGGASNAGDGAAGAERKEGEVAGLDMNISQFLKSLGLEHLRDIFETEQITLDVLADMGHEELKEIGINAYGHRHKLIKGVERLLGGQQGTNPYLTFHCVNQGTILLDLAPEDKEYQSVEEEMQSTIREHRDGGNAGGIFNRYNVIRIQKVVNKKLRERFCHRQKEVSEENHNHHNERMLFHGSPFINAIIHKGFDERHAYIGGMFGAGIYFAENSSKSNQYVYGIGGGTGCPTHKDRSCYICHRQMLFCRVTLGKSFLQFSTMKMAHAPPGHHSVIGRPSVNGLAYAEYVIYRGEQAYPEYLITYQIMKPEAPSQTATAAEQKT

[10] = target: T4, TNKS(5ARC); experiment: SEC-MALS

## Nc1ncnc2c1ncn2[C@@H]1O[C@H](COP(=O)(O)OP(=O)(O)OC[C@H]2OC(O)[C@H](O)[C@@H]2O)[C@@H](O)[C@H]1O (stereo partly shown) [ADPr, ADP-ribose]
[1]
  binding to WWE domain: does not bind

## Nc1ncnc2c1ncn2[C@@H]1O[C@H](COP(=O)(O)O)[C@@H](O)[C@H]1O[C@@H]1O[C@H](COP(=O)(O)O)[C@@H](O)[C@H]1O [iso-ADPr]
[2]; ITC, 25 °C, one-site model
  Kd: 39 nM
[2]; ratio of Kd 39 nM vs 372 nM
  binding to RNF146(RING-WWE) relative to the WWE domain alone: ten times tighter
[3]
  Kd: 214 nM
[4]
  Kd: 457 nM
[5]; 3 min after lysine addition, 1.2 equiv.
  iso-ADPr concentration up to which the rate of E2~Ub/lysine reactivity increases: 5 µM
[5]
  activation of Ub transfer from UbcH5~Ub to lysine: robust activation
[6]
  activation of E2~Ub/lysine reactivity: not activated
[7]
  Kd: 372 nM

## poly(ADP-ribose) [PAR]
[5]
  activation of Ub transfer from UbcH5~Ub to lysine: robust activation

B1: GST-RNF146 G337V/G338V (natural protein, human, UniProt Q9NTX7-2 1-358, looked up)
chain: MAGCGEIDHSINMLPTNRKANESCSNTAPSLTVPECAICLQTCVHPVSLPCKHVFCYLCVKGASWLGKRCALCRQEIPEDFLDKPTLLSPEELKAASRGNGEYAWYYEGRNGWWQYDERTSRELEDAFSKGKKNTEMLIAGFLYVADLENMVQYRRNEHGRRRKIKRDIIDIPKKGVAGLRLDCDANTVNLARESSADGADSVSAQSGASVQPLVSSVRPLTSVDGQLTSPATPSPDASTSLEDSFAHLQLSGDNTAERSHRGEGEEDHESPSSGRVPAPDTSIEETESDASSDSEDVSAVVAQHSLTQQRLLVSNANQTVPDRSDRSGTDRSVAGVVTVSVSVRSRRPDGQCTVTEV
[8]
  binding result: binds

B2: GST-RNF146-R163A (natural protein, human, UniProt Q9NTX7-2 1-358, looked up)
chain: B1 chain with R163A, V337G, V338G
[9]
  binding result: binds

B3: GST-RNF146 G199V (natural protein, human, UniProt Q9NTX7-2 1-358, looked up)
chain: B1 chain with G199V, V337G, V338G
[8]
  binding result: binds

B4: GST-RNF146 (full-length, wt) (natural protein, human, UniProt Q9NTX7-2 1-358, looked up)
chain: B1 chain with V337G, V338G
[8]
  binding result: binds

B5: His6-T7-RNF146 (full-length) (natural protein, human, UniProt Q9NTX7-2 1-358, looked up)
chain: B1 chain with V337G, V338G
[10]
  binding result: binds

B6: GST-RNF146(1–205) (domain or fragment, human, UniProt Q9NTX7-2 1-205, looked up)
chain: MAGCGEIDHSINMLPTNRKANESCSNTAPSLTVPECAICLQTCVHPVSLPCKHVFCYLCVKGASWLGKRCALCRQEIPEDFLDKPTLLSPEELKAASRGNGEYAWYYEGRNGWWQYDERTSRELEDAFSKGKKNTEMLIAGFLYVADLENMVQYRRNEHGRRRKIKRDIIDIPKKGVAGLRLDCDANTVNLARESSADGADSVSA
[8]
  binding result: binds
